pEC50, pIC50: −log10 of the molar value. Active and inactive are the calls of the source. The calls are words filed in the database; no cut-off is given here.
Key:
[1] = tested on: Hepatitis C virus; test: Antiviral activity against HCV infected in human HuH7 cells assessed as reduction in replicon RNA levels incubated for 5 days by RT-PCR assay; type: functional, organism-based, Hepacivirus hominis; conditions: Huh-7, 120 h
Outline: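 Huh-7 clone B cells carrying HCV replicon RNA, seeded at 3000 cells/well; compounds added in dose response in triplicate right after seeding. Incubated 5 days at 37 °C, 5% CO₂. Total RNA extracted; replicon RNA and rRNA internal control co-amplified by one-step multiplex real-time RT-PCR. Antiviral effect taken as ΔCt versus no-drug control; cytotoxicity read from rRNA reduction.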

[2] = tested on: Vero; test: Cytotoxicity against African green monkey Vero cells assessed as reduction in cell viability incubated for 5 days by Cell-titer 96 aqueous one solution cell proliferation assay; type: cell-based; conditions: chlorocebus sabaeus, vero, 120 h
[3] = tested on: HepG2; test: Mitochondrial toxicity in human HepG2 cells assessed as effect on mitochondrial cytochrome c oxidase subunit 2 DNA level incubated for 14 days by real-time PCR method; type: cell-based; conditions: hepg2, 336 h
Outline: (§1)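 HepG2 cells in DMEM with 4.5 g/L glucose and 10% heat-inactivated FBS, seeded at 5000 cells/well on collagen; compounds added 1 day later at final 1–50 μM. Medium and compound renewed every 3–4 days for 14 days; duplicates in two independent experiments. COXII mtDNA and nuclear β-actin DNA measured by real-time PCR, normalised to untreated control; IC₅₀ calculated.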

[4] = tested on: HepG2; test: Mitochondrial toxicity in human HepG2 cells assessed as effect on nuclear beta-actin DNA level incubated for 14 days by real-time PCR method; type: cell-based; conditions: hepg2, 336 h; outline: as §1
[5] = tested on: HepG2; test: Mitochondrial toxicity in human HepG2 cells assessed as induction of lactic acid levels at 1 uM incubated for 14 days; type: cell-based; conditions: hepg2, 336 h
Outline: (§2)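 After 14 days of HepG2 exposure to compound (same culture regimen as the mtDNA assay), lactic acid in culture supernatant quantified with a D-/L-lactic acid kit by absorbance. Results expressed as % lactic acid over % nuclear DNA (β-actin control); mean of triplicates from a single plate.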

[6] = tested on: HepG2; test: Mitochondrial toxicity in human HepG2 cells assessed as induction of lactic acid levels at 10 uM incubated for 14 days; type: cell-based; conditions: hepg2, 336 h; outline: as §2
[7] = tested on: HepG2; test: Mitochondrial toxicity in human HepG2 cells assessed as induction of lactic acid levels at 50 uM incubated for 14 days; type: cell-based; conditions: hepg2, 336 h; outline: as §2
[8] = Drug metabolism in human HuH7 cells assessed as 2'-C-Me-DAPN-TP level per million cells at 50 uM incubated for 4 hrs at 37 degC by LC-MS/MS method; type: ADME, cell-based; conditions: huh-7, 4 h
Outline: (§3)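 Huh-7 cells (after attachment) or freshly plated primary human hepatocytes (after overnight acclimatation), 1 × 10⁶ cells/well, exposed to 50 μM compound for 4 h at 37 °C. Cells washed twice with ice-cold PBS and extracted overnight at −20 °C in 70% methanol containing 20 nM ddATP. Mono-, di- and triphosphates quantified by LC–MS/MS as pmol/10⁶ cells; three replicates.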

[9] = Drug metabolism in human HuH7 cells assessed as 2'-C-Me-GTP level at 50 uM incubated for 4 hrs at 37 degC by LC-MS/MS method; type: ADME, cell-based; conditions: huh-7, 4 h; outline: as §3
[10] = Drug metabolism in human primary hepatocytes assessed as 2'-C-Me-DAPN-TP level at 50 uM incubated for 4 hrs at 37 degC by LC-MS/MS method; type: ADME, cell-based, Hepatocyte; outline: as §3
[11] = (§4) Inhibition of HCV C-terminal His-tagged NS5Bdelta21 enzyme assessed as reduction in NS5B-mediated RNA polymerization using [32P]-GpG primer, RNA template and rNTP nucleotide mix incubated for 120 mins by PAGE method; design: species or system Hepacivirus hominis
Outline: (§5)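 Purified NS5BΔ21 (C-terminal His tag), 1 μM, at 30 °C with 1 μM 20-mer RNA template and 1 μM ³²P-GpG primer. Buffer was 40 mM Tris pH 7.5, 6 mM NaCl, 2 mM MgCl₂. Started with 10 μM NTP mix, 1 μM competing NTP and triphosphate inhibitor at 0–100 μM. Products run on 20% denaturing PAGE and quantified; IC₅₀ calculated.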

[12] = tested on: Hepacivirus hominis; test: as §4; outline: as §5
[13] = tested on: Hepacivirus hominis; test: Inhibition of HCV C-terminal His-tagged NS5Bdelta21 enzyme assessed as induction of pausing at sites of AMP incorporation during NS5B-mediated RNA polymerization using [32P]-GpG primer, RNA template and rNTP nucleotide mix incubated for 120 mins by PAGE method
Outline: as §5, with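 “μM. Stopped at 120 min with EDTA/formamide.” for “μM.”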

[14] = tested on: Hepatocyte; test: (§6) Drug level in human primary hepatocytes treated with 50 uM Ethyl 3-(2-(((R)-(((2R,3R,4R,5R)-5-(2,6-Diamino-9H-purin-9-yl)-3,4-dihydroxy-4-methyltetrahydrofuran-2-yl)methoxy)(((S)-1-ethoxy-1-oxopropan-2-yl)amino)phosphoryl)oxy)phenyl)-propanoate assessed as compound formation incubated for 4 hrs at 37 degC by LC-MS/MS method; type: ADME, cell-based
Outline: (§7)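 Freshly plated primary human hepatocytes seeded at 1 × 10⁶ per well and acclimated overnight, then given 50 μM compound for 4 h at 37 °C. After two ice-cold PBS washes, extraction ran overnight at −20 °C in 70% methanol with 20 nM ddATP. Dried extracts went to LC–MS/MS for intracellular metabolites, as three replicates from one plate, ±SD.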

[15] = as §6, with “HuH7 cells” for “primary hepatocytes”; type: ADME, cell-based; conditions: huh-7, 4 h
Outline: (§8)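 Huh-7 cells seeded at 1 × 10⁶ per well and exposed to 50 μM compound after attachment, 4 h at 37 °C. Cells washed twice with ice-cold PBS, then extracted overnight at −20 °C in 70% methanol containing 20 nM ddATP. Supernatants were dried and analysed by LC–MS/MS for parent nucleoside and its mono-, di- and triphosphates (pmol/10⁶ cells).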

[16] = tested on: Hepatocyte; test: Drug level in human primary hepatocytes treated with 50 uM beta-D-2,6-diaminopurine nucleoside assessed as compound formation incubated for 4 hrs at 37 degC by LC-MS/MS method; type: ADME, cell-based; outline: as §7
[17] = Drug level in human HuH7 cells treated with 50 uM beta-D-2,6-diaminopurine nucleoside assessed as compound formation incubated for 4 hrs at 37 degC by LC-MS/MS method; type: ADME, cell-based; conditions: huh-7, 4 h; outline: as §8
[18] = (§9) Drug level in human HuH7 cells treated with 50 uM Isopropyl 3-(2-(((S)-(((2R,3S,4R,5R)-5-(2,6-Diamino-9H-purin-9-yl)-3,4-dihydroxy-4-methyltetrahydrofuran-2-yl)methoxy)-(((S)-1-isopropoxy-1-oxopropan-2-yl)amino)phosphoryl)oxy)-phenyl)propanoate 15c(Sp) and Isopropyl 3-(2-(((R)-(((2R,3S,4R,5R)-5-(2,6-Diamino-9H-purin-9-yl)-3,4-dihydroxy-4-methyltetrahydrofuran-2-yl)methoxy)(((S)-1-isopropoxy-1-oxopropan-2-yl)amino)phosphoryl)oxy)phenyl)propanoate assessed as compound formation incubated for 4 hrs at 37 degC by LC-MS/MS method; type: ADME, cell-based; conditions: huh-7, 4 h; outline: as §8
[19] = tested on: Hepatocyte; test: as §9, with “primary hepatocytes” for “HuH7 cells”; type: ADME, cell-based; outline: as §7

`CC(C)OC(=O)CCc1ccccc1OP(=O)(N[C@@H](C)C(=O)OC(C)C)OC[C@H]1O[C@@H](n2cnc3c(N)nc(N)nc32)[C@](C)(O)[C@H]1O` (stereo not given in full) showed a pEC50 [1] of 6.15, an EC90 [1] of 2.5 µM and a CC50 [2] greater than 100 µM. For the same compound, the CC50 [3] was greater than 50 µM, the CC50 [4] was greater than 50 µM and the Activity [5] was 90%. The Activity [6] was 81%, the Activity [7] was 80% and the Drug metabolism [8] was “metabolite_detected”. For the same compound, the Drug metabolism [9] was “metabolite_detected” and the Drug metabolism [10] was “metabolite_detected”.
For `C[C@@]1(O)[C@H](O)[C@@H](COP(=O)(O)OP(=O)(O)OP(=O)(O)O)O[C@H]1n1cnc2c(N)nc(N)nc21`, the pIC50 [11] was 5.47, the inhibition [12] was “Dose-dependent effect” and the inhibition [13] was “Active”. For the same compound, the Drug metabolism [14] was “metabolite_detected”, the Drug metabolism [15] was “metabolite_detected” and the Drug metabolism [16] was “metabolite_detected”. For the same compound, the Drug metabolism [17] was “metabolite_detected”, the Drug metabolism [18] was “metabolite_detected” and the Drug metabolism [19] was “metabolite_detected”.
